Activity calls are given as the source filed them.
How the values were obtained:
Type in all cases: functional, cell-based
THP-1 [1] = test: Antiinflammatory activity against LPS-stimulated human THP-1 cells assessed reduction in IL-1beta level pretreated at 5 uM for 1 hr followed by LPS stimulation and measured upto 24 hrs by ELISA analysis
How it was run: (§1)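 THP-1 cells pre-treated with compound for 1 h (5 μM or 1 μM, depending on the compound), then stimulated with 100 ng/mL LPS. Culture supernatant was taken at 24 h, and TNF-α, IL-6 or IL-1β was measured by sandwich ELISA at 450 nm with 540 nm correction; four biological replicates.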

THP-1 [2] = test: Antiinflammatory activity against LPS-stimulated human THP-1 cells assessed reduction in IL-6 level pretreated at 5 uM for 1 hr followed by LPS stimulation and measured upto 24 hrs by ELISA analysis; how it was run: as §1
THP-1 [3] = test: Antiinflammatory activity against LPS-stimulated human THP-1 cells assessed reduction in TNFalpha level pretreated at 5 uM for 1 hr followed by LPS stimulation and measured upto 24 hrs by ELISA analysis; how it was run: as §1
THP-1 [4] = test: Antiinflammatory activity against LPS-stimulated human THP-1 cells assessed as blockage of inflammatory phenotype by measuring m/z ratio at 5 uM pretreated for 1 hr followed by LPS stimulation and measured upto 24 hrs
How it was run: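 THP-1 cells at 1 million/mL, pre-treated with compound at 5 μM for 1 h in technical triplicate, then 100 ng/mL LPS for 24 h. Pellets frozen on dry ice, thawed, washed in 100 mM Tris–HCl pH 7.5 at 4 °C. MALDI-TOF MS read-out is the normalized m/z 4964/4632 ratio, with a 40% cutoff used for hit calling; three biological replicates.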

Measured: Activity

CCN1CCN(Cc2ccc(NC(=O)c3ccc(C)c(Oc4ccnc5[nH]ccc45)c3)cc2C(F)(F)F)CC1
active: THP-1 [1] | THP-1 [2] | THP-1 [3] | THP-1 [4]

CC[C@@H]1C(=O)N(C)c2cnc(Nc3ccc(C(=O)NC4CCN(C)CC4)cc3OC)nc2N1C1CCCC1
active: THP-1 [1] | THP-1 [2] | THP-1 [3] | THP-1 [4]

Reference: ChEMBL document CHEMBL5113533 (J Med Chem, 2022)
